Measurements: ChEMBL document CHEMBL1153581, “Synthesis, antiviral and anticancer activity of some novel thioureas derived from N-(4-nitro-2-phenoxyphenyl)-methanesulfonamide” (Eur J Med Chem, 2009)
Converted amounts (≈) assume the structure as drawn.

What was measured:
[1] = system: Mammalian orthoreovirus 1; experiment: Antiviral activity against Reovirus 1 infected in african green monkey Vero cells assessed as protection against virus-induced cytopathogenicity; assay type: functional
[2] = Cytotoxicity against Cytomegalovirus infected HEL cells assessed as change in cell morphology; assay type: cell-based; conditions: human
Procedure, shortened: (§1)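 HEL cell cultures examined under the microscope. Minimal cytotoxic concentration (MCC) is the concentration that causes a microscopically detectable alteration of cell morphology. Compounds were tested at subtoxic concentrations alongside the antiviral tests.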

[3] = system: Human alphaherpesvirus 1; experiment: Antiviral activity against acyclovir-resistant thymidine kinase-deficient HSV1 KOS infected in human HEL cells assessed as protection against virus-induced cytopathogenicity; assay type: functional; conditions: Human alphaherpesvirus 1, KOS
[4] = Cytotoxicity against HIV-1 3B infected human MT4 cells; assay type: cell-based; conditions: HIV-1 3B-infected MT4 cells
[5] = system: Punta Toro virus; experiment: Antiviral activity against Punta Toro virus infected in african green monkey Vero cells assessed as protection against virus-induced cytopathogenicity; assay type: functional
[6] = Cytotoxicity against HEL cells assessed as change in cell morphology; assay type: cell-based; conditions: human; procedure, shortened: as §1
[7] = system: Human respirovirus 3; experiment: Antiviral activity against Parainfluenza-3 virus infected in african green monkey Vero cells assessed as protection against virus-induced cytopathogenicity; assay type: functional
[8] = system: Human alphaherpesvirus 1; experiment: Antiviral activity against HSV1 KOS infected in HEL cells assessed as protection against virus-induced cytopathogenicity; assay type: functional; conditions: Human alphaherpesvirus 1, KOS
[9] = system: Coxsackievirus B4; experiment: Antiviral activity against Coxsackievirus B4 infected in african green monkey Vero cells assessed as protection against virus-induced cytopathogenicity; assay type: functional; conditions: Enterovirus B
[10] = system: Vesicular stomatitis virus; experiment: Antiviral activity against Vesicular stomatitis virus infected in human HeLa cells assessed as protection against virus-induced cytopathogenicity; assay type: functional
[11] = system: Coxsackievirus B4; experiment: Antiviral activity against Coxsackievirus B4 infected in human HeLa cells assessed as protection against virus-induced cytopathogenicity; assay type: functional; conditions: Enterovirus B
[12] = system: Human immunodeficiency virus 1; experiment: Antiviral activity against HIV-1 3B infected in human MT4 cells assessed as protection against virus-induced cytopathogenicity at 125 ug/ml; assay type: functional
Procedure, shortened: (§2)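 MT-4 cells infected with HIV-1 (IIIB) or HIV-2 (ROD), with maximum protection (%) against virus-induced cytopathicity recorded at 125 of compound.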

[13] = system: Human immunodeficiency virus 2; experiment: Antiviral activity against HIV-2 ROD infected in human MT4 cells assessed as protection against virus-induced cytopathogenicity at 125 ug/ml; assay type: functional, ISOLATE ROD; procedure, shortened: as §2
[14] = system: Human alphaherpesvirus 3; experiment: Antiviral activity against Varicella Zoster Virus OKA infected in HEL cells assessed as reduction in virus plaque formation; assay type: functional, organism-based; conditions: Human alphaherpesvirus 3, OKA
Procedure, shortened: (§3)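 Plaque reduction in HEL cells against CMV (AD-169, Davis) or VZV (TK⁺ OKA, TK⁻ 07/1), using a virus input of 20 PFU. EC50 is the concentration that reduced plaque formation by 50%.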

[15] = system: Human alphaherpesvirus 3; experiment: Antiviral activity against thymidine kinase deficient Varicella Zoster Virus 07/1 infected in HEL cells assessed as reduction in virus plaque formation; assay type: functional, organism-based; conditions: Human alphaherpesvirus 3, 07/1, HEL; procedure, shortened: as §3
[16] = Cytotoxicity against Varicella Zoster Virus infected human […] cells assessed as change in cell morphology; assay type: cell-based
[17] = Cytotoxicity against african green monkey Vero cells assessed as change in cell morphology; assay type: cell-based; conditions: chlorocebus sabaeus
Procedure, shortened: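 Vero cell cultures were used for the broad-spectrum antiviral screen. The MCC endpoint is the lowest concentration that causes a microscopically detectable alteration of cell morphology. Activity was called when 5 × MIC < MCC.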

[18] = system: Human immunodeficiency virus 2; experiment: Antiviral activity against HIV-2 ROD infected human MT4 cells assessed as protection against virus-induced cytopathogenicity; assay type: functional, organism-based; conditions: Human immunodeficiency virus 2, ISOLATE ROD
Procedure, shortened: (§4)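 HIV-1 (IIIB) or HIV-2 (ROD) infection of MT-4 cells, scored as protection against virus-induced cytopathicity. IC50 was derived from protection.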

[19] = system: Human alphaherpesvirus 2; experiment: Antiviral activity against Herpes simplex virus 2 infected in HEL cells assessed as protection against in virus-induced cytopathogenicity; assay type: functional
[20] = Cytotoxicity against Varicella Zoster Virus infected human […] cells assessed as reduction in cell growth; assay type: cell-based
[21] = system: Sindbis virus; experiment: Antiviral activity against Sindbis virus infected in african green monkey Vero cells assessed as protection against virus-induced cytopathogenicity; assay type: functional
[22] = system: Vesicular stomatitis virus; experiment: Antiviral activity against sVesicular stomatitis virus infected in HEL cells assessed as protection against virus-induced cytopathogenicity; assay type: functional
[23] = system: Human immunodeficiency virus 1; experiment: Antiviral activity against HIV-1 3B infected human MT4 cells assessed as protection against virus-induced cytopathogenicity; assay type: functional, organism-based; conditions: Human immunodeficiency virus 1, 3B; procedure, shortened: as §4
[24] = system: Respiratory syncytial virus; experiment: Antiviral activity against RSV infected in human HeLa cells assessed as protection against virus-induced cytopathogenicity; assay type: functional
[25] = system: Human betaherpesvirus 5; experiment: Antiviral activity against Cytomegalovirus AD169 infected in HEL cells assessed as reduction in virus plaque formation; assay type: functional, organism-based; conditions: Human betaherpesvirus 5, AD169, HEL; procedure, shortened: as §3
[26] = system: Cytomegalovirus; experiment: Antiviral activity against Cytomegalovirus Davis infected in HEL cells assessed as reduction in virus plaque formation; assay type: functional, organism-based; conditions: Human betaherpesvirus 5, Davis; procedure, shortened: as §3
[27] = Cytotoxicity against Cytomegalovirus infected HEL cells assessed as reduction in cell growth; assay type: cell-based; conditions: human
[28] = system: HeLa; experiment: Cytotoxicity against human HeLa cells assessed as change in cell morphology; assay type: functional
Procedure, shortened: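 The minimum cytotoxic concentration (MCC) is the concentration causing a microscopically detectable alteration of cell morphology in the uninfected host cell culture.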

## CCNC(=S)Nc1ccc(NS(C)(=O)=O)c(Oc2ccccc2)c1
[1]
  MIC50: > 40 µg/mL
[2]
  CC50: > 100 µg/mL
[3]
  MIC50: 120 µg/mL (≈ 328 µM)
[4]
  CC50: > 125 µg/mL
[5]
  MIC50: > 40 µg/mL
[6]
  MCC: > 200 µg/mL
[7]
  MIC50: ≥ 24 µg/mL
[8]
  MIC50: 120 µg/mL (≈ 328 µM)
[9]
  MIC50: > 40 µg/mL
[10]
  MIC50: > 40 µg/mL
[11]
  MIC50: > 40 µg/mL
[12]
  Activity: 97%
[13]
  Activity: 89.5%
[14]
  EC50: > 100 µg/mL
[15]
  EC50: > 100 µg/mL
[16]
  CC50: > 100 µg/mL
[17]
  MCC: 200 µg/mL
[18]
  IC50: 65.9 µg/mL (≈ 180 µM)
[19]
  MIC50: 120 µg/mL (≈ 328 µM)
[20]
  CC50: > 100 µg/mL
[21]
  MIC50: > 40 µg/mL
[22]
  MIC50: > 200 µg/mL
[23]
  IC50: 54.8 µg/mL (≈ 150 µM)
[24]
  MIC50: > 40 µg/mL
[25]
  EC50: > 100 µg/mL
[26]
  EC50: > 100 µg/mL
[27]
  CC50: > 100 µg/mL
[28]
  MCC: 200 µg/mL
